Data as given in ChEMBL document CHEMBL2046403, “Biochemical and pharmacological evaluation of 4-hydroxychromen-2-ones bearing polar C-3 substituents as anticoagulants” (Eur J Med Chem, 2012).

Experiments:
Rattus norvegicus [1] = assay: Anticoagulant activity in Wistar rats in vivo assessed as prothrombin time
Plasma [2] = assay: Anticoagulant activity in Wistar albino rat plasma assessed as prothrombin time at 0.5 mg/kg, ip; format: functional; conditions: route intraperitoneal
How it was run: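 Adult Wistar rats (2.5 months, 220–250 g), three per compound and control, were given a single i.p. dose of 0.1 or 0.5 mg/kg in ethanol solution and sacrificed 24 h later. Plasma prothrombin time was measured by Quick method and reported in seconds and as INR, from at least three measurements.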

Rattus norvegicus [3] = assay: Drug metabolism in Wistar albino rat assessed as coumarin-7-glucuronide level in urine at 1 mg/kg, ip measured after 72 hrs by GC/MS analysis; conditions: in vivo
Plasma [4] = assay: Anticoagulant activity in Wistar albino rat plasma assessed as prothrombin time at 0.1 mg/kg, ip; format: functional; conditions: route intraperitoneal
How it was run: (§1)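 Adult Wistar rats (2.5 months, 220–250 g), three per compound and control, were given a single i.p. dose of 0.1 or 0.5 mg/kg in ethanol solution and sacrificed 24 h later. […] Plasma prothrombin time was measured by Quick method and reported in seconds and as INR, from at least three measurements.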

Rattus norvegicus [5] = assay: Hepatotoxicity in Wistar albino rat assessed as change in serum albumin level at 0.5 mg/kg, ip measured after 24 hrs; format: toxicity, organism-based; set-up: dose 0.5 mg/kg, route intraperitoneal; conditions: in vivo
Rattus norvegicus [6] = assay: Hepatotoxicity in Wistar albino rat assessed as change in serum iron level at 0.5 mg/kg, ip measured after 24 hrs; format: toxicity, organism-based; set-up: dose 0.5 mg/kg, route intraperitoneal; conditions: in vivo
Plasma [7] = assay: Anticoagulant activity in human plasma assessed as prothrombin time at 1 mg/ml; format: functional
How it was run: (§2)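 Frozen human plasma (blood type A+) was used. Compounds were prepared at 1 mg/mL in a vehicle of 96% EtOH, 0.9% NaCl, 20% glycerol and phosphate buffer pH 7. Prothrombin time was measured by Quick method and reported in seconds and as INR, with SD from at least three measurements.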

Rattus norvegicus [8] = assay: Hepatotoxicity in Wistar albino rat assessed as change in serum gamma-GT level at 0.5 mg/kg, ip measured after 24 hrs; format: toxicity, organism-based; set-up: dose 0.5 mg/kg, route intraperitoneal; conditions: in vivo
Rattus norvegicus [9] = assay: Drug metabolism in Wistar albino rat assessed as 7-hydroxycoumarin level in urine at 1 mg/kg, ip measured after 72 hrs by GC/MS analysis; conditions: in vivo
Plasma [10] = assay: Anticoagulant activity in Wistar albino rat plasma assessed as fibrinogen level at 0.5 mg/kg/day, ip administered for 5 days; format: functional; conditions: route intraperitoneal
How it was run: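 Wistar rats (220–250 g), three per group, got one i.p. dose of 0.5 mg/kg per day for five days and were sacrificed on day six. […] Plasma fibrinogen was measured by biuret method at 540 nm.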

Rattus norvegicus [11] = assay: Hepatotoxicity in Wistar albino rat assessed as change in serum iron level at 0.5 mg/kg/day, ip administered for 5 days measured after second compound dose; format: toxicity, organism-based; set-up: route intraperitoneal; conditions: in vivo, 120 h
Rattus norvegicus [12] = assay: Hepatotoxicity in Wistar albino rat assessed as change in serum ALP level at 0.5 mg/kg, ip measured after 24 hrs; format: toxicity, organism-based; set-up: dose 0.5 mg/kg, route intraperitoneal; conditions: in vivo
Rattus norvegicus [13] = assay: Hepatotoxicity in Wistar albino rat assessed as change in serum AST level at 0.5 mg/kg/day, ip administered for 5 days measured after second compound dose; conditions: in vivo, 120 h
Rattus norvegicus [14] = assay: Hepatotoxicity in Wistar albino rat assessed as change in serum gamma-GT level at 0.5 mg/kg, ip administered for 5 days measured after second compound dose; format: toxicity, organism-based; set-up: dose 0.5 mg/kg, route intraperitoneal; conditions: in vivo, 120 h
Rattus norvegicus [15] = assay: Hepatotoxicity in Wistar albino rat assessed as change in serum AST level at 0.5 mg/kg, ip measured after 24 hrs; format: toxicity, organism-based; set-up: dose 0.5 mg/kg, route intraperitoneal; conditions: in vivo
Plasma [16] = assay: Anticoagulant activity in Wistar albino rat plasma assessed as fibrin time; format: functional
How it was run: (§3)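 Adult albino Wistar rats (2.5 months old, 220–250 g), three per compound and control. […] Fibrin time and fibrinogen were determined on plasma. Fibrinogen was quantified by biuret method at 540 nm. At least three measurements, reported with standard deviation.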

Rattus norvegicus [17] = assay: Hepatotoxicity in Wistar albino rat assessed as change in serum ALT level at 0.5 mg/kg, ip measured after 24 hrs; format: toxicity, organism-based; set-up: dose 0.5 mg/kg, route intraperitoneal; conditions: in vivo
Rattus norvegicus [18] = assay: Hepatotoxicity in Wistar albino rat assessed as change in serum protein level at 0.5 mg/kg, ip measured after 24 hrs; format: toxicity, organism-based; set-up: dose 0.5 mg/kg, route intraperitoneal; conditions: in vivo
Plasma [19] = assay: Anticoagulant activity in Wistar albino rat plasma assessed as fibrinogen level; format: functional
How it was run: as §3

Rattus norvegicus [20] = assay: Hepatotoxicity in Wistar albino rat assessed as change in serum bilirubin level at 0.5 mg/kg, ip measured after 24 hrs; format: toxicity, organism-based; set-up: dose 0.5 mg/kg, route intraperitoneal; conditions: in vivo
Rattus norvegicus [21] = assay: Hepatotoxicity in Wistar albino rat assessed as change in serum AST level at 0.5 mg/kg, ip measured after 24 hrs relative to untreated control; format: toxicity, organism-based; set-up: dose 0.5 mg/kg, route intraperitoneal; conditions: in vivo
How it was run: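 Serum AST was measured 24 h after a single 0.5 mg/kg i.p. dose (ethanol solution) in Wistar rats, three per group, by IFCC UV kinetic method at 340 nm. Activity was expressed as fold of the negative (96% ethanol) control, and compared by one-way ANOVA with post-hoc tests.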

Plasma [22] = assay: Anticoagulant activity in Wistar albino rat plasma assessed as prothrombin time at 0.5 mg/kg/day, ip administered for 5 days measured after second dose; format: functional; conditions: route intraperitoneal
How it was run: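 Wistar rats, three per group, were dosed i.p. at 0.5 mg/kg per day over five days in ethanol solution and sacrificed on day six. Plasma prothrombin time was measured by Quick method after the second 0.5 mg/kg administration, reported in seconds and INR. Where animals were dosed more than once, PTs were averaged.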

Plasma [23] = assay: Anticoagulant activity in Wistar albino rat plasma assessed as prothrombin time at 0.5 mg/kg, ip relative to warfarin; format: functional; conditions: route intraperitoneal
How it was run: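 Rats (Wistar, 220–250 g, n=3 per group) were dosed i.p. with 0.5 mg/kg compound in ethanol solution. Prothrombin time was measured in plasma by Quick method and expressed as fold of the matching control value. […] Groups were compared by one-way ANOVA with Dunnett T3 or Bonferroni post-hoc tests.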

Rattus norvegicus [24] = assay: Hepatotoxicity in Wistar albino rat assessed as change in serum ALT level at 0.5 mg/kg/day, ip administered for 5 days measured after second compound dose; conditions: in vivo, 120 h
Plasma [25] = assay: Anticoagulant activity in Wistar albino rat plasma assessed as international normalized ratio at 0.5 mg/kg, ip; format: functional; conditions: route intraperitoneal
How it was run: as §1

Plasma [26] = assay: Anticoagulant activity in human plasma assessed as international normalized ratio at 1 mg/ml; format: functional
How it was run: as §2

Plasma [27] = assay: Anticoagulant activity in Wistar albino rat plasma assessed as international normalized ratio at 0.1 mg/kg, ip; format: functional; conditions: route intraperitoneal
How it was run: as §1

Structure (SMILES) | IC50 (Rattus norvegicus [1]) [µM] | PT (Plasma [2]) [s] | PT (Plasma [4]) [s] | Activity (Rattus norvegicus [5]) [g/L] | Activity (Rattus norvegicus [6]) [µmol/L] | PT (Plasma [7]) [s] | Activity (Rattus norvegicus [8]) [U/L] | Activity (Rattus norvegicus [12]) [U/L] | Activity (Rattus norvegicus [15]) [U/L] | Time (Plasma [16]) [s] | Activity (Rattus norvegicus [17]) [U/L] | Activity (Rattus norvegicus [18]) [g/L] | Activity (Plasma [19]) [g/L] | Activity (Rattus norvegicus [20]) [µmol/L] | Ratio (Plasma [25]) | Ratio (Plasma [26]) | Ratio (Plasma [27]) | also measured
COC(=O)/C(C(=O)O)=C(\C)c1c(O)c2ccccc2oc1=O | 3160 | 8.7 | 5.7 | 35.8 | 19.4 | 20 | 4.4 | 215 | 218.4 | 19.4 | 51.8 | 62.8 | 3.2 | 1.8 | 0.48 | 1.9 | 0.37 | –
COC(=O)/C=C(/C)c1c(O)c2ccccc2oc1=O | 2750 | 9 | 8 | 39 | 54.2 | 20 | 3 | 333 | 154.3 | 35.2 | 57.2 | 65.2 | 1.8 | 1.4 | 0.67 | 1.9 | 0.64 | –
CC(=O)C(C(C)=O)=C(C)c1c(O)c2ccccc2oc1=O | 1380 | 9.6 | 8.6 | 40.6 | 32.4 | 17 | 4.4 | 223 | 201.4 | 24.6 | 56.4 | 66.5 | 2.47 | 1.5 | 0.72 | 1.55 | 0.69 | –

The next molecules have a lower IC50 (Rattus norvegicus [1]) than those just listed; values first:

IC50 (Rattus norvegicus [1]) [µM] | Structure (SMILES) | PT (Plasma [2]) [s] | PT (Plasma [4]) [s] | Activity (Rattus norvegicus [5]) [g/L] | Activity (Rattus norvegicus [6]) [µmol/L] | PT (Plasma [7]) [s] | Activity (Rattus norvegicus [8]) [U/L] | Activity (Rattus norvegicus [12]) [U/L] | Activity (Rattus norvegicus [15]) [U/L] | Time (Plasma [16]) [s] | Activity (Rattus norvegicus [17]) [U/L] | Activity (Rattus norvegicus [18]) [g/L] | Activity (Plasma [19]) [g/L] | Activity (Rattus norvegicus [20]) [µmol/L] | Ratio (Plasma [25]) | Ratio (Plasma [26]) | Ratio (Plasma [27]) | also measured
69.2 | Cc1cccc(Nc2nc(-c3c(O)c4ccccc4oc3=O)cs2)c1 | 9.7 | 9.6 | 41.9 | 28.4 | 25 | 2.2 | 172 | 284.6 | 27.6 | 67.3 | 66.2 | 2 | 1.8 | – | – | – | Drug metabolism (Rattus norvegicus [3]): Active; Drug metabolism (Rattus norvegicus [9]): Active; Activity (Plasma [10]): 1.2 g/L; Activity (Rattus norvegicus [11]): 17.3 µmol/L; AST (Rattus norvegicus [13]): 175.5 U/L; Activity (Rattus norvegicus [14]): 3 U/L; fold change (FC) (Rattus norvegicus [21]): 1.68; PT (Plasma [22]): 28.1 s; Activity (Plasma [23]): 79.51%; ALT (Rattus norvegicus [24]): 62.4 U/L
933 | CCN(CC)c1nc(-c2c(O)c3ccccc3oc2=O)cs1 | 10 | 8 | 36.7 | 25 | 18.5 | 4.4 | 192 | 254.8 | 44.9 | 64.7 | 63.2 | 1.4 | 2 | 0.67 | 1.75 | 0.64 | –
